Converted amounts (≈) assume the structure as drawn. The source made the active and inactive calls. The calls are words filed in the database; no cut-off is given here.
Columns and labels:
[1] = Inhibition of PDE4 expressed in HEK293 cells coexpressing cyclic nucleotide gated ion channel mutant assessed as inhibition of NECA-induced cAMP production treated 15 mins before NECA challenge measured after 45 mins by FLIPR assay; format: cell-based
[2] = biological target: 3',5'-cyclic-AMP phosphodiesterase 4B (Homo sapiens, UniProt Q07343); test: Inhibition of human His6-tagged PDE4B (152-487) expressed in Escherichia coli BL21 (DE3) after 1 hr
Chain of 3',5'-cyclic-AMP phosphodiesterase 4B (Q07343 whole entry): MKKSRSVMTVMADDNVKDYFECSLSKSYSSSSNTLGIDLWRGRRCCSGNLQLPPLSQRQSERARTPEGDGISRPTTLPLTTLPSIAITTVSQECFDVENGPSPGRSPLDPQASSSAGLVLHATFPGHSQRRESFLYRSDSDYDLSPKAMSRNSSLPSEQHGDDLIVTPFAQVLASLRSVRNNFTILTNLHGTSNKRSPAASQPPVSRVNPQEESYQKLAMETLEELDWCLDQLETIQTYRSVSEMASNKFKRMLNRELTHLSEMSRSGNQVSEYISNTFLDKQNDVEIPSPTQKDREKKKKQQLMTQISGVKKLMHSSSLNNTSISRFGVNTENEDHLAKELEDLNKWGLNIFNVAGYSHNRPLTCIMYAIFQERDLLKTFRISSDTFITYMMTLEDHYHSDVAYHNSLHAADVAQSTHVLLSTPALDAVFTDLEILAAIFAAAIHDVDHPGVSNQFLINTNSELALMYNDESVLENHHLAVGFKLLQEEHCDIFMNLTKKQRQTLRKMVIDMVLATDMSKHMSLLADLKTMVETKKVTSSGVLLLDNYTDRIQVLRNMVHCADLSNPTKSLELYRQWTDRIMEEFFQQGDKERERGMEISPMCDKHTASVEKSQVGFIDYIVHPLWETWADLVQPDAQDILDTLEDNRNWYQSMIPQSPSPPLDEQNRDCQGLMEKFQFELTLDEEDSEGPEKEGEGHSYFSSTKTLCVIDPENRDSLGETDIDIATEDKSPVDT

[3] = Solubility in 0.1 M phosphate buffer at pH 7.4 by shake-flask method; format: physicochemical
In short: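 Shake-flask solubility in 0.1 M phosphate buffer, pH 7.4.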

[4] = Solubility in water; format: physicochemical
Oryctolagus cuniculus [5] = species: Oryctolagus cuniculus; test: Antiinflammatory activity in rabbit assessed as inhibition of lacrimal gland inflammation-induced dry eye at 10 ng/ml to 10 ug/ml bid for 4 days; format: functional, organism-based; details: Lachrymal gland
In short: (§1)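 Rabbit dry eye induced by lacrimal gland inflammation. Compound given topically b.i.d. for 4 days. Read-out is corneal staining, scored as percent inhibition versus vehicle, with dexamethasone (100 µg/mL) as positive control. Statistics by ANOVA with Dunnett's post-test.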

Rattus norvegicus [6] = test: Induction of tear secretion in rat at 100 ug/ml by topical administration after 10 mins by phenol red thread test; format: functional, organism-based
In short: (§2)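 Rats received compound topically, and tear secretion was measured 10 min later by phenol red thread test. Percent increase is relative to untreated animals, and significance is versus saline by ANOVA with Dunnett's post-test. Positive control was isoproterenol (10 µg/mL).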

Oryctolagus cuniculus [7] = species: Oryctolagus cuniculus; test: Antiinflammatory activity in rabbit assessed as inhibition of lacrimal gland inflammation-induced dry eye at 0.001 to 10 ug/ml bid for 4 days; format: functional, organism-based; details: Lachrymal gland, 0.01 to 10 ug/ml, in the assay text read “0.01 to 10 ug/ml” for “0.001 to 10 ug/ml”; in short: as §1
Rattus norvegicus [8] = test: Induction of tear secretion in rat at 10 ug/ml by topical administration after 10 mins by phenol red thread test; format: functional, organism-based; in short: as §2
HEK293 = test: Inhibition of PDE4 expressed in HEK293 cells coexpressing cyclic nucleotide gated ion channel mutant assessed as inhibition of NECA-induced cAMP production at 70 uM treated 15 mins before NECA challenge measured after 45 mins by FLIPR assay; format: cell-based

Row | Compound | IC50 [1] [nM] | IC50 [2] [nM] | solubility thermodynamic [3] [µg/mL] | further results
1 | COc1ccc2c(Nc3c(Cl)cncc3Cl)cc(=O)oc2c1OCCCC(=O)O | 890 | 80 | – | –
2 | COc1ccc2c(Nc3c(Cl)cncc3Cl)cc(=O)oc2c1OCCCCC(=O)O | 730 | 43 | 500 (≈ 1100 µM) | –
3 | COc1ccc2c(Nc3c(Cl)cncc3Cl)nncc2c1OC1CCCC1 | 1100 | 400 | – | –
4 | COc1ccc2c(Nc3c(Cl)cncc3Cl)ccnc2c1OC1CCCC1 | 8200 | 3300 | – | –
5 | COc1ccc2c(Nc3c(Cl)cncc3Cl)cc(=O)oc2c1OCCCCN(C)C | 1820 | 45 | 1800 (≈ 3980 µM) | Activity (Oryctolagus cuniculus [5]): Active; Activity (Rattus norvegicus [6]): Active; Activity (Oryctolagus cuniculus [7]): Active; Activity (Rattus norvegicus [8]): Active
6 | COc1ccc2c(Nc3c(Cl)cncc3Cl)coc2c1OC1CCCC1 | > 30000 | 16000 | – | –
7 | COc1ccc2c(c1OC1CCCC1)OCCC2Nc1c(Cl)cncc1Cl (stereo not given) | > 30000 | > 30000 | – | –
8 | COc1ccc2c(Nc3c(Cl)cncc3Cl)ncnc2c1OC1CCCC1 | 10000 | 2300 | – | –
9 | COc1ccc2c(Nc3c(Cl)cncc3Cl)cc(=O)oc2c1OCCCN(C)C | > 30000 | 670 | – | –
10 | COc1ccc2c(Nc3c(Cl)cncc3Cl)nccc2c1OC1CCCC1 | – | 500 | – | inhibition (HEK293): inactive
11 | COc1ccc2c(Nc3c(Cl)cncc3Cl)cc(=O)oc2c1OCC(=O)O | 5350 | 1180 | – | –
12 | COc1ccc(C(=O)Nc2c(Cl)cncc2Cl)cc1OC1CCCC1 | 13 | – | – | –

Further lines, with some results ahead:

Row | IC50 [1] [nM] | IC50 [2] [nM] | solubility thermodynamic [3] [µg/mL] | Compound | further results
13 | 180 | 5 | – | COc1ccc2c(Nc3c(Cl)cncc3Cl)cc(=O)oc2c1OCCCCCCN(C)C | –
14 | 120 | 2 | 1400 (≈ 2910 µM) | COc1ccc2c(Nc3c(Cl)cncc3Cl)cc(=O)oc2c1OCCCCCCC(=O)O | solubility [4]: 1400 µg/mL (≈ 2910 µM)
15 | 280 | 17 | 900 (≈ 1930 µM) | COc1ccc2c(Nc3c(Cl)cncc3Cl)cc(=O)oc2c1OCCCCCC(=O)O | solubility [4]: 900 µg/mL (≈ 1930 µM)
16 | 30 | 1 | 300 (≈ 589 µM) | COc1ccc2c(Nc3c(Cl)cncc3Cl)cc(=O)oc2c1OCCCCCCCCC(=O)O | –
17 | 150 | 3 | – | COc1ccc2c(Nc3c(Cl)cncc3Cl)cc(=O)oc2c1OCCCCCCCN(C)C | –
18 | 660 | 21 | 60 (≈ 129 µM) | COc1ccc2c(Nc3c(Cl)cncc3Cl)cc(=O)oc2c1OCCCCCN(C)C | –
19 | 40 | 2 | 300 (≈ 606 µM) | COc1ccc2c(Nc3c(Cl)cncc3Cl)cc(=O)oc2c1OCCCCCCCC(=O)O | –
20 | 150 | 2 | – | COc1ccc2c(Nc3c(Cl)cncc3Cl)cc(=O)oc2c1OCCCCCCCCN(C)C | –
21 | 1 | – | – | O=C(Nc1c(Cl)cncc1Cl)c1ccc(OC(F)F)c(OCC2CC2)c1 [ROFLUMILAST] | –
22 | 28 | – | 0.3 (≈ 0.712 µM) | COc1ccc2c(Nc3c(Cl)cncc3Cl)cc(=O)oc2c1OC1CCCC1 | –

From ChEMBL document CHEMBL1158541, “Water-soluble PDE4 inhibitors for the treatment of dry eye” (Bioorg Med Chem Lett, 2010)
